We go through two compounds from ChEMBL document CHEMBL1154279, “Cytotoxic compounds from the stems of Cinnamomum tenuifolium” (J Nat Prod, 2009).

The subject of one assay is DU-145. Briefly: Cytotoxicity against human DU145 cells after 72 hrs by XTT assay. Format: functional, cell-based. The note with it: DU-145, 24 h, in the assay text read “after 24 hrs” for “after 72 hrs”. For orientation: Formazan colour is commonly taken as a measure of viable cells.
A further assay has as its system LNCaP. As to the kind of experiment: Cytotoxicity against human LNCAP cells after 72 hrs by XTT assay. The assay is classed as functional, cell-based. The note with it: 24 h, in the assay text read “after 24 hrs” for “after 72 hrs”. The essentials: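 Prostate cancer cells in RPMI-1640 with 10% FBS, 37 °C, 5% CO2, grown to 70–80% confluence and treated at 0.1–100 µM for 24, 48 and 72 h. XTT labeling for 4 h at 37 °C, absorbance 450 nm (reference 650 nm) against control wells. IC50 derived from the mean of eight wells; taxol and cisplatin served as positive controls.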

Molecules are shown by their SMILES. Some results are limits rather than exact numbers.

One may read the IC50 as the concentration at which inhibition is half-maximal. Read a high IC50 as a need for much substance. `C=C1C=C(C(CCCCCCCCCCCCCCCCCCC)OC)C(=O)O1` (centres undefined) [TENUIFOLIDE B]: the IC50 with DU-145 stood at 246 µM; in the assay with LNCaP it was 22.2 µM.

For `COc1ccc2c(c1)CC=C(CO)c1cc3c(cc1-2)OCO3` [TENUIFOLIN], the IC50 in the assay with DU-145 was over 500 µM; in the assay with LNCaP, 223 µM.
